Source: article PMC3667667 (Clinical pharmacology and therapeutics, 2012)
Values joined by “and” are separate entries in the source; they are usually repeats but may differ in a detail not shown here. Identical values can stand only once.

What was measured:
ABCB1 [1] = conditions: rats, everted gut sacs, long-term treatment; cited from earlier work
UGT1A1 = experiment: CAR target gene expression in PBMCs treated in vitro; type: cell-based, human; conditions: PBMCs of drug-naive individuals, 10 μmol/l, 48 h
CYP3A = conditions: rats, long-term treatment; cited from earlier work
CYP2B6 [2] = experiment: CYP2B6 mRNA induction in primary human hepatocytes; type: cell-based; conditions: freshly isolated human hepatocytes, efavirenz 1 μmol/l, vs DMSO control
[3] = Pharmacokinetics of efavirenz in healthy subjects; conditions: male, human, in vivo
CYP2B6 [4] = experiment: Gene expression in PBMCs isolated from treated healthy individuals; type: in vivo, human; conditions: single dose vs steady state; P = 0.036
ABCB1 [5] = experiment: CAR target gene expression in PBMCs treated in vitro; type: cell-based, human; conditions: PBMCs of drug-naive individuals, 10 μmol/l, 48 h
ABCB1 [6] = conditions: cited from earlier work
CYP3A4 [7] = conditions: humans, long-term treatment; ref 36 (Mouly); cited from earlier work
CYP3A4 [8] = conditions: humans, long-term treatment; ref 36 (Mouly); cited from earlier work; remark: listed apart in the source
ABCB1 (P-gp) = conditions: humans, long-term treatment; ref 36 (Mouly); cited from earlier work
CYP3A4 activity = experiment: Plasma 4β-hydroxycholesterol, marker of CYP3A4 activity; type: in vivo, human
full-length CAR (CAR1) = conditions: in vitro; ref 43 (Chen et al.); cited from earlier work
ABCC2 = conditions: in vivo; ref 32 (Burhenne et al.); cited from earlier work
[9] = tested on: CAR variant containing the APYLT insertion; conditions: in vitro; ref 43 (Chen et al.); cited from earlier work
[10] = tested on: hepatic bilirubin metabolism; experiment: Total bilirubin levels; type: in vivo, human
ABCB1 [11] = conditions: in vivo; ref 32 (Burhenne et al.); cited from earlier work
CYP2B6 [12] = experiment: CAR target gene expression in PBMCs treated in vitro; type: cell-based, human; conditions: PBMCs of drug-naive individuals, 10 μmol/l, 48 h
ABCB1 [13] = conditions: human intestinal cell line from colon adenocarcinoma; cited from earlier work
CAR target genes = experiment: Gene expression in PBMCs after multiple doses of ezetimibe; type: in vivo, human; conditions: multiple doses of ezetimibe 10 mg, treatment period B
How it was run: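 PBMCs from 12 healthy male Caucasian volunteers aged 20–36 y, with the drug given after a fast of at least 10 h. EDTA blood (5 ml) drawn in the first 3 h of the pharmacokinetic day; spun 1,500g, 4 °C, 15 min; buffy coats pooled per subject, diluted in ice-cold PBS, Lymphoprep 700g, 30 min, room temperature. 1,500 ng total RNA reverse-transcribed; TaqMan real-time PCR for CYP2B6, UGT1A1, ABCB1, ABCC1, normalized to 18S-rRNA.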

ABCB1 [14] = conditions: ref 28 (Manceau et al.); cited from earlier work

O=C1Nc2ccc(Cl)cc2[C@@](C#CC2CC2)(C(F)(F)F)O1 [efavirenz]
ABCB1-mediated intestinal efflux of rhodamine 123 (ABCB1 [1]): without affecting | UGT1A1 mRNA induction in PBMCs in vitro (UGT1A1): significant induction | Hepatic CYP3A-mediated midazolam metabolism (CYP3A): induce | CYP2B6 expression in primary human hepatocytes (CYP2B6 [2]): significantly increased | CLR gluc (renal clearance) [3]: 0.050 ± 0.054 mL/min | C max ([3]; 400 mg): 622 ± 244 ng/mL | CL renal ([3]; 400 mg): 0.062 ± 0.031 mL/min | AUC(0-t) ([3]; 400 mg, AUC0–24 h): 6710 ± 2340 ng·h/mL | AUC(0-t) ([3]; 400 mg, AUC0–120 h): 17000 ± 6390 ng·h/mL | Tmax ([3]; 400 mg, T max): 2.4 ± 1.9 h | Tmax ([3]; Tmax): 2 to 3 h | Pearson r, increase in CYP2B6 expression in PBMCs vs reduction in efavirenz AUC (CYP2B6 [4]): 0.61 and 0.608 | ABCB1 mRNA induction in PBMCs in vitro (ABCB1 [5]): significant induction | ABCB1 induction in PBMCs in vitro (ABCB1 [6]): induction | CYP3A4-mediated metabolism (erythromycin breath test) (CYP3A4 [7]): induction | Intestinal CYP3A4 expression levels (CYP3A4 [8]): no impact | Intestinal ABCB1 (P-gp) expression levels (ABCB1 (P-gp)): no impact | Pearson r, change in efavirenz AUC vs change in 4β-hydroxycholesterol levels (CYP3A4 activity; single dose vs steady state, P = 0.052): −0.572 | 4β-hydroxycholesterol/cholesterol ratio (CYP3A4 activity; study days 25 and 30, multiple doses of efavirenz): significant induction | Trans-activating activity toward full-length CAR (CAR1) (full-length CAR (CAR1)): high trans-activating activity | ABCC2 expression in PBMCs (ABCC2): no significant induction | Trans-activating activity toward CAR variant containing the APYLT insertion [9]: negligible activity | Total bilirubin levels after treatment ([10]; long-term efavirenz, mean ± SD, before treatment 9.82 ± 3.86, P = 0.023): 6.34 ± 2.48 mg/dL | ABCB1 expression in PBMCs (ABCB1 [11]): no significant induction | CYP2B6 mRNA induction in PBMCs in vitro (CYP2B6 [12]): significant induction | ABCB1 expression and function in LS180 cells (ABCB1 [13]): increased expression and function

O=C1[C@H](CC[C@H](O)c2ccc(F)cc2)[C@@H](c2ccc(O)cc2)N1c1ccc(F)cc1 [ezetimibe]
Impact on target gene expression in PBMCs (CAR target genes): did not observe an impact | Impact on total bilirubin levels ([10]; multiple doses of ezetimibe, study days 15 and 17): No such impact

CCC1(c2ccccc2)C(=O)NC(=O)NC1=O [phenobarbital]
ABCB1 induction after treatment of cells (ABCB1 [14]): no induction

CO[C@H]1/C=C/O[C@@]2(C)Oc3c(C)c(O)c4c(O)c(c(/C=N/N5CCN(C)CC5)c(O)c4c3C2=O)NC(=O)/C(C)=C\C=C\[C@H](C)[C@H](O)[C@@H](C)[C@@H](O)[C@@H](C)[C@H](OC(C)=O)[C@@H]1C [rifampin]
ABCB1 induction after treatment of cells (ABCB1 [14]): no induction
